For three molecules, Activity results are on record in ChEMBL document CHEMBL1150050, “Antimutagenic agents from natural products” (J Nat Prod, 1992).

Data set [1] has as its system Salmonella typhimurium. Description: Toxicity in Salmonella Typhimurium TA100 at 75 to 300 ug/plate after 48 to 72 hrs in presence of liver S-9 fraction. Conditions: salmonella enterica subsp. enterica serovar typhimurium. In kind it is organism-based. The essentials: (§1)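 Toxicity plates were set up with bacteria, Ames S-9 preparation and test substance, with histidine in place of 2-aminoanthracene. They were mixed with top agar and incubated 48–72 h.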

Data set [2] deals with Salmonella typhimurium. Kind of data set: Antimutagenic activity in Salmonella Typhimurium TA100 assessed as inhibition of ethyl methanesulfonate-induced mutation at 300 ug/plate after 48 to 72 hrs by Ames assay in presence of liver S-9 fraction. It is filed as functional, organism-based. Conditions: Salmonella enterica subsp. enterica serovar Typhimurium.
The test system of data set [3] is Salmonella typhimurium. Description: Antimutagenic activity in Salmonella Typhimurium TA98 assessed as inhibition of 2-aminoanthracene-induced mutation at 150 ug/plate after 48 to 72 hrs by Ames assay in presence of liver S-9 fraction. It is filed as functional, organism-based. Conditions: Salmonella enterica subsp. enterica serovar Typhimurium. The method, boiled down:
(§2)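 Bacteria were combined with Ames S-9 metabolic activation preparation, test substance in DMSO and 2-aminoanthracene at 2.5 μg/plate, mixed with top agar and incubated 48–72 h. Mutagenicity inhibition was assessed relative to 2-aminoanthracene.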

Data set [4] relates to Salmonella typhimurium. Description: Antimutagenic activity in Salmonella Typhimurium TA98 assessed as inhibition of 2-aminoanthracene-induced mutation at 75 ug/plate after 48 to 72 hrs by Ames assay in presence of liver S-9 fraction. In kind it is functional, organism-based. The following applies: Salmonella enterica subsp. enterica serovar Typhimurium. The essentials: as §2

The subject of data set [5] is Salmonella typhimurium. Kind of data set: Toxicity in Salmonella Typhimurium TA98 at 75 to 300 ug/plate after 48 to 72 hrs in presence of liver S-9 fraction. In kind it is organism-based. Conditions: salmonella enterica subsp. enterica serovar typhimurium. The essentials:
as §1

In data set [6] the test system is Salmonella typhimurium. Kind of data set: Antimutagenic activity in Salmonella Typhimurium TA100 assessed as inhibition of ethyl methanesulfonate-induced mutation at 32 to 300 ug/plate after 48 to 72 hrs by Ames assay in presence of liver S-9 fraction. It is filed as functional, Salmonella enterica subsp. enterica serovar Typhimurium. More on the design: scale not given: the % may be the effect or the level left.

Data set [7] relates to Salmonella typhimurium. Description: Toxicity in Salmonella Typhimurium TA98 at 75 to 600 ug/plate after 48 to 72 hrs in presence of liver S-9 fraction. In kind it is organism-based. Conditions: salmonella enterica subsp. enterica serovar typhimurium. The method, boiled down:
as §1

In data set [8] the test system is Salmonella typhimurium. Description: Toxicity in Salmonella Typhimurium TA100 at 75 to 600 ug/plate after 48 to 72 hrs in presence of liver S-9 fraction. It is filed as organism-based. The following applies: salmonella enterica subsp. enterica serovar typhimurium. The essentials:
as §1

The structures appear in SMILES notation. Active and inactive are the calls of the source. The rule behind the calls is not given here.

Consider `CC1(C)[C@@H](Br)CC[C@]2(C)Oc3cc(Br)c(O)cc3C[C@@H]12`, for which the Activity result in the data set with Salmonella typhimurium [1] is reported as “Non-toxic”; with Salmonella typhimurium [5], “Non-toxic”; with Salmonella typhimurium [6], 80%. For the same molecule, the outcome in the data set with Salmonella typhimurium [2], in the data set with Salmonella typhimurium [3] and with Salmonella typhimurium [4] was Active.
In the case of `CC1(C)[C@@H](Br)CC[C@@]2(C)Oc3cc(Br)c(O)cc3C[C@@H]12` [CYMOBARBATOL], the values for the Activity result with Salmonella typhimurium [1], with Salmonella typhimurium [5] and in the data set with Salmonella typhimurium [6] were “Non-toxic”, “Non-toxic” and 80%, respectively. Further, the result in the data set on Salmonella typhimurium [2], in the data set on Salmonella typhimurium [3] and in the data set on Salmonella typhimurium [4] was Active.
With `CC(C)=CCC/C(C)=C/Cc1cc(O)c(Br)cc1O` [CYMOPOL], the Activity result in the data set on Salmonella typhimurium [7] and with Salmonella typhimurium [8] was “Toxic” in each case.
